The record followed here is ChEMBL document CHEMBL4673342, “Lipid-Lowering Activities of Cucurbitacins Isolated from Trichosanthes cucumeroides and Their Synthetic Derivatives” (2020).

Activity calls are given as the source filed them. No cut-off for these calls is given here.

The assay relates to HepG2. As to the kind of experiment: Induction of […] uptake in human HepG2 cells at 5 uM by DIL probe based fluorescence assay. Type of assay: functional, cell-based. Summed up:
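HepG2 cells (passages 4–11) in DMEM/10% FBS were treated with DMSO or compound at 5 µM, then given DiI-labelled human plasma LDL (20 µg/mL) for 3 h at 37 °C in the dark. After ice-cold PBS/0.4% albumin rinses, cell-bound dye was extracted with isopropanol and fluorescence read at 520–578 nm. Uptake rate is relative to DMSO. Positive control nagilactone B at 5 µM; n = 3.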
`CC(C)(O)CCC(=O)[C@](C)(O)[C@H]1[C@H](O)C[C@@]2(C)[C@@H]3CC=C4[C@@H](C[C@H](O)C(=O)C4(C)C)[C@]3(C)C(=O)C[C@]12C`: the result was Active.
Then `CC(=O)O[C@H]1C(=O)C[C@@H]2C(=CC[C@@H]3[C@@]2(C)C(=O)C[C@]2(C)[C@@H]([C@@](C)(O)C(=O)/C=C/C(C)(C)OC(C)=O)[C@H](O)C[C@@]32C)C1(C)C`, with “inactive”; and `CC(=O)OC(C)(C)/C=C/C(=O)[C@](C)(O)[C@H]1C(=O)C[C@@]2(C)[C@@H]3CC=C4[C@@H](C[C@H](O)C(=O)C4(C)C)[C@]3(C)C(=O)C[C@]12C`, with “inactive”; and `CC(=O)OC(C)(C)CCC(=O)[C@](C)(O)[C@H]1[C@H](O)C[C@@]2(C)[C@@H]3CC=C4[C@@H](CC(=O)OC4(C)C)[C@]3(C)C(=O)C[C@]12C`, with “Active”.
The entry for `CC(=O)OC(C)(C)/C=C/C(=O)[C@](C)(O)[C@H]1C(=O)C[C@@]2(C)[C@@H]3CC=C4[C@@H](CC(=O)C(=O)C4(C)C)[C@]3(C)C(=O)C[C@]12C` is “inactive”; for `CC(C)(O)/C=C/C(=O)[C@](C)(O)[C@H]1[C@H](O)C[C@@]2(C)[C@@H]3CC=C4[C@@H](CC(O)C(=O)C4(C)C)[C@]3(C)C(=O)C[C@]12C` (stereo partly drawn) it is “Active”.
Consider `CC(=O)OC(C)(C)CCC(=O)[C@](C)(O)[C@H]1[C@H](O)C[C@@]2(C)[C@@H]3CC=C4[C@@H](C[C@H](OC5O[C@H](CO)[C@@H](O)[C@H](O)[C@H]5C)C(=O)C4(C)C)[C@]3(C)C(=O)C[C@]12C` (stereo partly drawn), for which the outcome was Active.
The entry for `CC(=O)O[C@@H]1C[C@@]2(C)[C@@H]3CC=C4[C@@H](CC(=O)[C@H](O)C4(C)C)[C@]3(C)C(=O)C[C@]2(C)[C@H]1[C@@](C)(O)C(=O)CCC(C)(C)OC(C)=O` is “inactive”; for `CC1(C)C(=O)[C@@H](O)C[C@@H]2C1=CC[C@@H]1[C@@]2(C)C(=O)C[C@]2(C)[C@@H]([C@@](C)(O)C(=O)C[C@H](O)C(C)(C)O)[C@H](O)C[C@@]12C` it is “Active”; for `CC(=O)OC(C)(C)CCC(=O)[C@](C)(O)[C@H]1[C@H](O)C[C@@]2(C)[C@@H]3[C@@H](O)C=C4[C@@H](CC(=O)[C@@H](O)C4(C)C)[C@]3(C)C(=O)C[C@]12C` it is “Active”.
On to `CC(=O)OC(C)(C)/C=C/C(=O)[C@](C)(O)[C@H]1[C@H](O)C[C@@]2(C)[C@@H]3[C@@H](O)C=C4[C@@H](CC(=O)[C@H](O)C4(C)C)[C@]3(C)C(=O)C[C@]12C`, for which the outcome was Active.
Then `CC(=O)OC(C)(C)CCC(=O)[C@](C)(O)[C@H]1C(=O)C[C@@]2(C)[C@@H]3CC=C4[C@@H](C[C@H](O)C(=O)C4(C)C)[C@]3(C)C(=O)C[C@]12C`, with “inactive”.
For `CC(=O)OC(C)(C)CCC(=O)[C@](C)(O)[C@H]1[C@H](O)C[C@@]2(C)[C@@H]3CC=C(C(C)(C)C(=O)O)[C@@H](CC(=O)O)[C@]3(C)C(=O)C[C@]12C`, the outcome was Active.
As for `CC(=O)O[C@H]1C(=O)C[C@@H]2C(=CC[C@@H]3[C@@]2(C)C(=O)C[C@]2(C)[C@@H]([C@@](C)(O)C(=O)CCC(C)(C)OC(C)=O)[C@H](O)C[C@@]32C)C1(C)C`, the result was inactive.
Then `CC(=O)O[C@@H]1C[C@@]2(C)[C@@H]3CC=C4[C@@H](CC(=O)[C@H](OC(C)=O)C4(C)C)[C@]3(C)C(=O)C[C@]2(C)[C@H]1[C@@](C)(O)C(=O)/C=C/C(C)(C)OC(C)=O`, with “inactive”; and `CC(=O)OC(C)(C)/C=C/C(=O)[C@](C)(O)[C@H]1[C@H](O)C[C@@]2(C)[C@@H]3CC=C4[C@@H](C[C@H](OC(=O)c5ccccc5)C(=O)C4(C)C)[C@]3(C)C(=O)C[C@]12C`, with “inactive”; and `CC(=O)OC(C)(C)/C=C/C(=O)[C@](C)(O)[C@H]1[C@H](O)C[C@@]2(C)[C@@H]3CC=C4[C@@H](C[C@H](OC5O[C@H](CO)[C@@H](O)[C@H](O)[C@H]5C)C(=O)C4(C)C)[C@]3(C)C(=O)C[C@]12C` (stereo partly drawn), with “Active”.
Then `CC(=O)OC(C)(C)/C=C/C(=O)[C@](C)(O)[C@H]1[C@H](O)C[C@@]2(C)[C@@H]3CC=C4[C@@H](C[C@H](O)C(=O)C4(C)C)[C@]3(C)C(=O)C[C@]12C`, with “Active”; and `CC(C)(O)/C=C/C(=O)[C@](C)(O)[C@H]1[C@H](O)C[C@@]2(C)[C@@H]3CC=C4[C@@H](C=C(O)C(=O)C4(C)C)[C@]3(C)C(=O)C[C@]12C`, with “Active”.
Then `CC(=O)OC(C)(C)[C@@H](O)CC(=O)[C@](C)(O)[C@H]1[C@H](O)C[C@@]2(C)[C@@H]3[C@@H](O)C=C4[C@@H](CC(=O)[C@@H](O)C4(C)C)[C@]3(C)C(=O)C[C@]12C`, with “Active”.
Turning to `CO[C@H](CC(=O)[C@](C)(O)[C@H]1[C@H](O)C[C@@]2(C)[C@@H]3CC=C4[C@@H](C[C@H](O)C(=O)C4(C)C)[C@]3(C)C(=O)C[C@]12C)C(C)(C)O`, the result was Active.
As for `CC(=O)OC(C)(C)CCC(=O)[C@](C)(O)[C@H]1[C@H](OC(=O)c2ccccc2)C[C@@]2(C)[C@@H]3CC=C4[C@@H](C[C@H](OC(=O)c5ccccc5)C(=O)C4(C)C)[C@]3(C)C(=O)C[C@]12C`, the result was inactive.
For the compound `CC1(C)C(=O)[C@@H](O)C[C@@H]2C1=CC[C@@H]1[C@@]2(C)C(=O)C[C@]2(C)[C@@H]([C@@](C)(O)C(=O)C[C@@H](O)C(C)(C)O)[C@H](O)C[C@@]12C`, the outcome was Active.
Then `CC(=O)O[C@@H]1C[C@@]2(C)[C@@H]3CC=C4[C@@H](CC(=O)[C@H](OC(C)=O)C4(C)C)[C@]3(C)C(=O)C[C@]2(C)[C@H]1[C@@](C)(O)C(=O)CCC(C)(C)OC(C)=O`, with “inactive”; and `CC(=O)OC(C)(C)CCC(=O)[C@](C)(O)[C@H]1[C@H](O)C[C@@]2(C)[C@@H]3CC=C4[C@@H](C[C@H](OC(=O)c5ccccc5)C(=O)C4(C)C)[C@]3(C)C(=O)C[C@]12C`, with “inactive”.
Turning to `CC(=O)O[C@H]1C[C@@H]2C(=CC[C@@H]3[C@@]2(C)C(=O)C[C@]2(C)[C@@H]([C@@](C)(O)C(=O)/C=C/C(C)(C)OC(C)=O)[C@H](O)C[C@@]32C)C(C)(C)C1=O`, the result was inactive.
In the case of `CC(=O)OC(C)(C)[C@H](O)CC(=O)[C@](C)(O)[C@H]1[C@H](O)C[C@@]2(C)[C@@H]3[C@@H](O)C=C4[C@@H](CC(=O)[C@@H](O)C4(C)C)[C@]3(C)C(=O)C[C@]12C`, the result was Active.
For the compound `CC(=O)OC(C)(C)/C=C/C(=O)[C@](C)(O)[C@H]1[C@H](OC(=O)c2ccccc2)C[C@@]2(C)[C@@H]3CC=C4[C@@H](C[C@H](OC(=O)c5ccccc5)C(=O)C4(C)C)[C@]3(C)C(=O)C[C@]12C`, the result was inactive.
On to `CC(=O)OC(C)(C)CCC(=O)[C@](C)(O)[C@H]1[C@H](O)C[C@@]2(C)[C@@H]3CC=C4[C@@H](C[C@H](OC(=O)CCC(=O)O)C(=O)C4(C)C)[C@]3(C)C(=O)C[C@]12C`, for which the outcome was inactive.
Then `CC(=O)O[C@H]1C[C@@H]2C(=CC[C@@H]3[C@@]2(C)C(=O)C[C@]2(C)[C@@H]([C@@](C)(O)C(=O)/C=C/C(C)(C)OC(C)=O)[C@H](OC(=O)O)C[C@@]32C)C(C)(C)C1=O`, with “inactive”.
The entry for `CC(=O)OC(C)(C)CCC(=O)[C@](C)(O)[C@H]1[C@H](O)C[C@@]2(C)[C@@H]3CC=C4[C@@H](C[C@H](O)C(=O)C4(C)C)[C@]3(C)C(=O)C[C@]12C` is “Active”.
`CC(=O)O[C@@H]1C[C@@]2(C)[C@@H]3CC=C4[C@@H](C[C@H](O)C(=O)C4(C)C)[C@]3(C)C(=O)C[C@]2(C)[C@H]1[C@@](C)(O)C(=O)/C=C/C(C)(C)OC(C)=O`: the result was inactive.
The entry for `CC(C)(O)CCC(=O)[C@](C)(O)[C@H]1[C@H](O)C[C@@]2(C)[C@@H]3CC=C4[C@@H](C=C(O)C(=O)C4(C)C)[C@]3(C)C(=O)C[C@]12C` is “Active”; for `CC(=O)OC(C)(C)CCC(=O)[C@](C)(O)[C@H]1[C@H](O)C[C@@]2(C)[C@@H]3CC=C(C(C)(C)O)[C@@H](CC(=O)O)[C@]3(C)C(=O)C[C@]12C` it is “Active”; for `CC(=O)OC1C[C@@H]2C(=CC(=O)[C@@H]3[C@@]2(C)C(=O)C[C@]2(C)[C@@H]([C@@](C)(O)C(=O)CCC(C)(C)OC(C)=O)[C@H](OC(C)=O)C[C@@]32C)C(C)(C)C1O` (stereo partly drawn) it is “Active”.
Then `CC(=O)OC(C)(C)CCC(=O)[C@](C)(O)[C@H]1[C@H](O)C[C@@]2(C)[C@@H]3[C@@H](O)C=C4[C@@H](CC(=O)[C@H](O)C4(C)C)[C@]3(C)C(=O)C[C@]12C`, with “Active”; and `CC(=O)O[C@H]1C[C@@H]2C(=CC[C@@H]3[C@@]2(C)C(=O)C[C@]2(C)[C@@H]([C@@](C)(O)C(=O)CCC(C)(C)OC(C)=O)[C@H](OC(C)=O)C[C@@]32C)C(C)(C)C1=O`, with “inactive”.
Then `CC(=O)OC(C)(C)CCC(=O)[C@](C)(O)[C@H]1C(=O)C[C@@]2(C)[C@@H]3CC=C4[C@@H](CC(=O)C(=O)C4(C)C)[C@]3(C)C(=O)C[C@]12C`, with “inactive”.
In the case of `CC(=O)O[C@H]1C[C@@H]2C(=CC(=O)[C@@H]3[C@@]2(C)C(=O)C[C@]2(C)[C@@H]([C@@](C)(O)C(=O)/C=C/C(C)(C)OC(C)=O)[C@H](OC(=O)O)C[C@@]32C)C(C)(C)C1=O`, the result was Active.
Turning to `CC(=O)O[C@@H]1C[C@@]2(C)[C@@H]3CC=C4[C@@H](CC(=O)[C@H](O)C4(C)C)[C@]3(C)C(=O)C[C@]2(C)[C@H]1[C@@](C)(O)C(=O)/C=C/C(C)(C)OC(C)=O`, the result was inactive.
Then `CO[C@@H](CC(=O)[C@](C)(O)[C@H]1[C@H](O)C[C@@]2(C)[C@@H]3CC=C4[C@@H](C[C@H](O)C(=O)C4(C)C)[C@]3(C)C(=O)C[C@]12C)C(C)(C)O`, with “Active”.
The entry for `CC(=O)OC(C)(C)CCC(=O)[C@](C)(O)[C@H]1[C@H](O)C[C@@]2(C)[C@@H]3[C@@H](O)C=C4[C@@H](C[C@H](O)C(=O)C4(C)C)[C@]3(C)C(=O)C[C@]12C` is “Active”; for `CC(=O)OC(C)(C)/C=C/C(=O)[C@](C)(O)[C@H]1[C@H](O)C[C@@]2(C)[C@@H]3CC=C4[C@@H](CC(=O)[C@H](O)C4(C)C)[C@]3(C)C(=O)C[C@]12C` it is “Active”.
